Experimental data: ChEMBL document CHEMBL5154695, “Design, synthesis and biological evaluation of P2-modified proline analogues targeting the HtrA serine protease in Chlamydia” (Eur J Med Chem, 2022)
Activity calls are given as the source filed them.

Tests used:
[1] = target: T1, Probable periplasmic serine endoprotease DegP-like (Chlamydia trachomatis, UniProt P18584); experiment: Inhibition of recombinant Chlamydia trachomatis HtrA serine protease using MeOCoum-ENLHLPLPI1F-D as substrate measured after 30 mins
T1 sequence (P18584 whole entry): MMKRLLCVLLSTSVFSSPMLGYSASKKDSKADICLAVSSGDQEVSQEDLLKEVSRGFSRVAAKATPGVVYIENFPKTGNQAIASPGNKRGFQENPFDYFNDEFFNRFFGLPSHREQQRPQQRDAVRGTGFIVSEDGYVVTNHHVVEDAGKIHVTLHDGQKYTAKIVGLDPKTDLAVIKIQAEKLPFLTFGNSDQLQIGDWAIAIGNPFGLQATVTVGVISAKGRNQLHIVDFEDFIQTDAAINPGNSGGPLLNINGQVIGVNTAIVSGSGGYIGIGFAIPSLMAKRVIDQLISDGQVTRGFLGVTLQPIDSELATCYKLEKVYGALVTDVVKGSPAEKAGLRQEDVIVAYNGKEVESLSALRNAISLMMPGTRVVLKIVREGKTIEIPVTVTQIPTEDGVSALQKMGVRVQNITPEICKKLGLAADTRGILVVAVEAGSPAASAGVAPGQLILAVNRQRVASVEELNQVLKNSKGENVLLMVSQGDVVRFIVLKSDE

[2] = target: T2, Probable periplasmic serine endoprotease DegP-like (Chlamydia trachomatis) (UniProt P18584); experiment: Potency index, ratio of JO146 IC50 to test compound IC50 for inhibition of recombinant Chlamydia trachomatis HtrA serine protease using MeOCoum-ENLHLPLPI1F-D as substrate measured after 30 mins
T2 sequence (whole entry): T1 sequence (P18584 whole entry)

Chlamydia trachomatis [3] = experiment: Antibacterial activity against Chlamydia trachomatis D/UW-3/Cx infected in human HEp-2 cells assessed as reduction in bacterial titer below threshold at 50 uM administered at 16 hrs post infection and measured 44 hrs post infection; type: functional, organism-based; settings: time 28.0 hrs
Outline: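 C. trachomatis D (D/UW-3/Cx) in monolayers seeded 20,000 cells/well 24 h before infection; synchronised at 500 × g, 28 °C, 30 min; treated at 16 h PI (25, 50, 100 µM, triplicate) beside 1% v/v DMSO and media controls; harvested 44 h PI, passaged onto fresh monolayers, fixed, stained; IFU/mL compared against limit of detection.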

Chlamydia pecorum [4] = experiment: Antibacterial activity against Chlamydia pecorum MC/MarsBar infected in human HEp-2 cells assessed as reduction in bacterial titre at 25 uM administered at 16 hrs post infection and measured 44 hrs post infection; type: functional, organism-based; settings: time 28.0 hrs
HEp-2 [5] = experiment: Cytotoxicity against human HEp-2 cells assessed as reduction in cell viability by measuring MTS reduction at 25 uM measured after 24 hrs by MTS assay relative to control; type: toxicity, cell-based; settings: hep-2, 24 h
Outline: (§1)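 HEp-2 cells plated at 5000/well, treated 24 h after plating with 25 or 100 µM inhibitor, 1% v/v DMSO or medium alone, triplicate; after 24 h exposure, MTS/PMS added for 4 h and A490 read; viability expressed relative to DMSO control; mean ± SEM, n = 3.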

HEp-2 [6] = experiment: Cytotoxicity against human HEp-2 cells assessed as loss of cell integrity by measuring cytosolic LDH release at 25 to 100 uM […] by LDH assay; type: toxicity, cell-based; settings: hep-2, 100 µM, dose 25-100 µM
Outline: (§2)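 HEp-2 cells at 5000/well, dosed 24 h after plating with 25 or 100 µM, 1% v/v DMSO or medium, triplicate; after 8 h treatment supernatant taken, incubated 30 min with CytoTox reagent then stop solution, A490 read; maximum release from untreated cells lysed with 0.8% v/v Triton X-100 45 min before harvest; extracellular LDH as % of maximum; n = 3.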

HEp-2 [7] = experiment: Cytotoxicity against human HEp-2 cells assessed as reduction in cell viability measured after 24 hrs by MTS assay; type: toxicity, cell-based; settings: hep-2, 24 h; outline: as §1
HEp-2 [8] = experiment: Cytotoxicity against human HEp-2 cells assessed as loss of cell integrity by measuring cytosolic LDH release at 25 to 100 uM […] by LDH assay relative to control; type: toxicity, cell-based; settings: hep-2, 100 µM, dose 25-100 µM; outline: as §2
[9] = Cytotoxicity against human HEp-2 cells assessed as cell viability at 25 to 100 uM measured after 24 hrs by MTS assay relative to control; type: toxicity, cell-based; settings: dose 25-100 µM, read-out: Activity; outline: as §1
Chlamydia trachomatis [10] = experiment: Antibacterial activity against Chlamydia trachomatis D/UW-3/Cx infected in human HEp-2 cells assessed as reduction in bacterial titer at 25 to 100 uM administered at 16 hrs post infection and measured 44 hrs post infection; type: functional, organism-based; settings: dose 25-100 µM, time 28.0 hrs
Chlamydia pecorum [11] = experiment: Antibacterial activity against Chlamydia pecorum MC/MarsBar infected in human HEp-2 cells assessed as reduction in bacterial titre at 25 to 100 uM administered at 16 hrs post infection and measured 44 hrs post infection; type: functional, organism-based; settings: dose 25-100 µM, time 28.0 hrs
[12] = Cytotoxicity against human HEp-2 cells assessed as cell viability at 100 uM measured after 24 hrs by MTS assay relative to control; type: toxicity, cell-based; settings: read-out: Activity; outline: as §1
HEp-2 [13] = experiment: Cytotoxicity against human HEp-2 cells assessed as loss of cell integrity by measuring cytosolic LDH release at 100 uM […] by LDH assay; type: toxicity, cell-based; settings: hep-2, 100 µM; outline: as §2

| SMILES | IC50 [1] | Activity (HEp-2 [5]) | Activity (HEp-2 [6]) | Activity (HEp-2 [7]) | other results |
| --- | --- | --- | --- | --- | --- |
| CC(C)C(NC(=O)[C@@H]1CCCN1C(=O)[C@@H](NC(=O)OC(C)(C)C)C(C)C)P(=O)(Oc1ccccc1)Oc1ccccc1 (some centres not stated) | 21.9 µM |  |  |  |  |
| CC(C)C(NC(=O)[C@@H]1CCCN1C(=O)[C@@H](NC(=O)OC(C)(C)C)C(C)(C)C)P(=O)(Oc1ccccc1)Oc1ccccc1 (some centres not stated) | 15.9 µM |  |  |  | Ratio IC50 [2]: 1.38 |
| CC(C)C(NC(=O)[C@@H]1C[C@@H](c2ccccc2)CN1C(=O)[C@@H](NC(=O)OC(C)(C)C)C(C)(C)C)P(=O)(Oc1ccccc1)Oc1ccccc1 (mixture of isomers) | 59.5 µM | < 30% | Non-Toxic |  | Activity (Chlamydia trachomatis [3]): Active; Activity (Chlamydia pecorum [4]): Active |
| CC(C)C(NC(=O)[C@@H]1C[C@@H](OC(=O)CN)CN1C(=O)[C@@H](NC(=O)OC(C)(C)C)C(C)(C)C)P(=O)(Oc1ccccc1)Oc1ccccc1 (mixture of isomers) | 13.9 µM | < 30% | Non-Toxic |  |  |
| CC(C)C(NC(=O)[C@@H]1C[C@@H](n2cc(C(N)=O)nn2)CN1C(=O)[C@@H](NC(=O)OC(C)(C)C)C(C)(C)C)P(=O)(Oc1ccccc1)Oc1ccccc1 (mixture of isomers) |  |  |  | Non-Toxic |  |
| CC(C)C(NC(=O)[C@@H]1C[C@@H](C2CCCCC2)CN1C(=O)[C@@H](NC(=O)OC(C)(C)C)C(C)(C)C)P(=O)(Oc1ccccc1)Oc1ccccc1 (mixture of isomers) | 163 µM |  |  |  | Activity (HEp-2 [8]): 80%; Activity (Chlamydia trachomatis [3]): Active; Activity (Chlamydia pecorum [4]): Active; viability at 24 h, up to 100 µM [9]: 10% |
| CC(C)C(NC(=O)[C@@H]1C[C@@H](n2nnc(O)c2O)CN1C(=O)[C@@H](NC(=O)OC(C)(C)C)C(C)(C)C)P(=O)(Oc1ccccc1)Oc1ccccc1 (mixture of isomers) |  |  |  | Non-Toxic |  |
| CC(C)C(NC(=O)[C@@H]1C[C@@H](n2cc(CO)nn2)CN1C(=O)[C@@H](NC(=O)OC(C)(C)C)C(C)(C)C)P(=O)(Oc1ccccc1)Oc1ccccc1 (mixture of isomers) | 79.7 µM |  |  | Non-Toxic | Activity (Chlamydia trachomatis [10]): Active |
| CC(C)C(NC(=O)[C@@H]1C[C@@H](n2nncc2C(C)(C)O)CN1C(=O)[C@@H](NC(=O)OC(C)(C)C)C(C)(C)C)P(=O)(Oc1ccccc1)Oc1ccccc1 (mixture of isomers) | 95.7 µM |  |  | Non-Toxic | Activity (Chlamydia trachomatis [10]): Active |
| CC(C)C(NC(=O)[C@@H]1C[C@H](n2nncc2C(C)(C)O)CN1C(=O)[C@@H](NC(=O)OC(C)(C)C)C(C)(C)C)P(=O)(Oc1ccccc1)Oc1ccccc1 (mixture of isomers) | 30.3 µM |  |  | Non-Toxic | Activity (Chlamydia pecorum [11]): Active; Activity (Chlamydia trachomatis [10]): Active |
| CC(C)C(NC(=O)[C@@H]1C[C@@H](n2cc(C(C)(C)O)nn2)CN1C(=O)[C@@H](NC(=O)OC(C)(C)C)C(C)(C)C)P(=O)(Oc1ccccc1)Oc1ccccc1 (mixture of isomers) | 71.6 µM |  |  | Non-Toxic |  |
| CC(C)C(NC(=O)[C@@H]1C[C@@H](n2nncc2C(N)=O)CN1C(=O)[C@@H](NC(=O)OC(C)(C)C)C(C)(C)C)P(=O)(Oc1ccccc1)Oc1ccccc1 (mixture of isomers) |  |  |  | Non-Toxic | Activity (Chlamydia pecorum [11]): Active; Activity (Chlamydia trachomatis [10]): Active |
| CC(C)C(NC(=O)[C@@H]1C[C@@H](O)CN1C(=O)[C@@H](NC(=O)OC(C)(C)C)C(C)(C)C)P(=O)(Oc1ccccc1)Oc1ccccc1 (mixture of isomers) | 14.2 µM | < 30% | Non-Toxic |  |  |
| CC(=O)O[C@@H]1C[C@@H](C(=O)NC(C(C)C)P(=O)(Oc2ccccc2)Oc2ccccc2)N(C(=O)[C@@H](NC(=O)OC(C)(C)C)C(C)(C)C)C1 (mixture of isomers) | 3.86 µM | < 30% | Non-Toxic |  | Activity (Chlamydia trachomatis [3]): Active; Activity (Chlamydia pecorum [4]): Active |
| CC(C)C(NC(=O)[C@@H]1C[C@H](O)CN1C(=O)[C@@H](NC(=O)OC(C)(C)C)C(C)(C)C)P(=O)(Oc1ccccc1)Oc1ccccc1 (mixture of isomers) | 48.7 µM | < 30% | Non-Toxic |  |  |
| CC(C)C(NC(=O)[C@@H]1C[C@H](n2nnc(O)c2O)CN1C(=O)[C@@H](NC(=O)OC(C)(C)C)C(C)(C)C)P(=O)(Oc1ccccc1)Oc1ccccc1 (mixture of isomers) | 23 µM |  |  | Non-Toxic |  |
| CC(C)C(NC(=O)[C@@H]1C[C@H](n2cc(CO)nn2)CN1C(=O)[C@@H](NC(=O)OC(C)(C)C)C(C)(C)C)P(=O)(Oc1ccccc1)Oc1ccccc1 (mixture of isomers) |  |  |  | Non-Toxic |  |
| CC(C)C(NC(=O)[C@@H]1C[C@@H](OC(=O)CCN)CN1C(=O)[C@@H](NC(=O)OC(C)(C)C)C(C)(C)C)P(=O)(Oc1ccccc1)Oc1ccccc1 (mixture of isomers) | 15.3 µM | < 30% | Non-Toxic |  |  |
| CC(C)C(NC(=O)[C@@H]1CCCCN1C(=O)[C@@H](NC(=O)OC(C)(C)C)C(C)(C)C)P(=O)(Oc1ccccc1)Oc1ccccc1 (mixture of isomers) | 81.8 µM | < 30% | Non-Toxic |  | Activity (Chlamydia trachomatis [3]): Active; Activity (Chlamydia pecorum [4]): Active; viability at 24 h, 100 µM [12]: 50%; Activity (HEp-2 [13]): Non-Toxic |
